{
  "source": "paper PMC3327328",
  "about": "(Molecular Biology of the Cell, 2012)",
  "molecules": {"B1": {"name": "histone H3 N-terminal peptide ARTKQTARKSTG, unmodified (peptide)", "peptide": "ARTKQTARKSTG"}, "B2": {"name": "histone H3 N-terminal peptide ARTphK, phosphorylated on T3 (peptide)", "peptide": "AR[pT]K"}, "B3": {"name": "histone H3 N-terminal peptide ARTphKQTARKSTG, phosphorylated on T3 (peptide)", "peptide": "AR[pT]KQTARKSTG"}, "B4": {"name": "histone H3 N-terminal peptide ARTK, unmodified (peptide)", "peptide": "ARTK"}},
  "key": {"[1]": {"molecular_target": "human Survivin H80A (human) (UniProt O15392)", "sequence (O15392 whole entry H80A)": "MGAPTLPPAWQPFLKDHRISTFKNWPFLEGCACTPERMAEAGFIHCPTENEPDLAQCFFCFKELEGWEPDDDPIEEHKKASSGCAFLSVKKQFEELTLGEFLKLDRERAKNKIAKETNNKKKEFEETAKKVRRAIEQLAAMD", "assay": "ITC"}, "[2]": {"molecular_target": "human Survivin K62A (human) (UniProt O15392)", "sequence (O15392 whole entry K62A)": "as the sequence (O15392 whole entry H80A) above, with K62A, A80H counted along it", "assay": "ITC"}, "[3]": {"molecular_target": "human Survivin (hs wt, class A) (Homo sapiens, UniProt O15392)", "sequence (O15392 whole entry)": "as the sequence (O15392 whole entry H80A) above, with A80H counted along it", "assay": "ITC binding of histone H3 peptides to human Survivin wild type"}, "[4]": {"molecular_target": "human Survivin K62A (Homo sapiens, UniProt O15392, K62A)", "sequence (O15392 whole entry K62A)": "as the sequence (O15392 whole entry H80A) above, with K62A, A80H counted along it", "assay": "ITC binding of histone H3 peptides to human Survivin K62A", "in_short": "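ITC at pH 7.8 with recombinant human Survivin K62A (bacterially expressed, His tag thrombin-cleaved, gel-filtered) binding H3T3ph(1-4) and unmodified H3(1-4) peptides. Syringe peptide 1.2 mM, cell protein 0.1 mM, sixteen injections 180 s apart. Kd from a single-binding-site model with stoichiometry, ΔH and Ka variable. Baseline offset corrects for heats of dilution.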"}, "[5]": {"molecular_target": "human Survivin H80R (Homo sapiens, UniProt O15392, H80R)", "sequence (O15392 whole entry H80R)": "as the sequence (O15392 whole entry H80A) above, with A80R counted along it", "assay": "ITC binding of histone H3 peptides to human Survivin H80R", "conditions": "pH 6.8, 25°C, HEPES:citric acid:Ches, 10 mM β-mercaptoethanol, single-site model, n/b = no binding", "in_short": "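Mutant human Survivin from bacteria, Ni2+-resin purified, octahistidine tag removed by thrombin, then Superdex200. ITC at pH 6.8 in citric acid–Ches–HEPES buffer, 25°C. 1.2 mM histone H3 tail peptide titrated into 0.1 mM protein over sixteen injections 180 s apart. Kd from a single-site fit with stoichiometry, ΔH and Ka variable, using a baseline offset for dilution heats.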"}, "[6]": {"molecular_target": "X. laevis class B Survivin (xl wt, xSurvivin-B) (Xenopus laevis, UniProt Q8JGN5)", "sequence (Q8JGN5 whole entry)": "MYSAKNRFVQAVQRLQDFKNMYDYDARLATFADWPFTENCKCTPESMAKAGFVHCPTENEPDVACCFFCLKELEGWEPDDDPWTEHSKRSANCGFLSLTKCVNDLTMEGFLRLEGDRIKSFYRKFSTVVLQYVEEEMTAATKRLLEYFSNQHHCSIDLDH", "assay": "ITC binding of histone H3 peptides to Xenopus Survivin class B wild type", "conditions": "pH 8.2, 25°C, HEPES:citric acid:Ches, 10 mM β-mercaptoethanol, single-site model, n/b = no binding"}, "[7]": {"molecular_target": "T1, human Survivin wild type (human, UniProt O15392 1-142)", "T1 sequence (O15392 whole entry)": "as the sequence (O15392 whole entry H80A) above, with A80H counted along it", "assay": "ITC"}, "[8]": {"molecular_target": "T1, human Survivin wild type", "assay": "ITC", "remark": "listed apart in the source"}, "[9]": {"molecular_target": "T2, Xenopus laevis class B Survivin R89H (X. laevis, UniProt Q8JGN5 1-160, R89H)", "T2 sequence (Q8JGN5 whole entry R89H)": "as the sequence (Q8JGN5 whole entry) above, with R89H counted along it", "assay": "ITC"}, "[10]": {"molecular_target": "T1, human Survivin wild type", "assay": "ITC", "remark": "listed apart in the source"}, "[11]": {"molecular_target": "human Survivin K62A (human, UniProt O15392 1-142, K62A)", "sequence (O15392 whole entry K62A)": "as the sequence (O15392 whole entry H80A) above, with K62A, A80H counted along it", "assay": "crystal structure"}, "[12]": {"molecular_target": "T1, human Survivin wild type", "assay": "ITC", "remark": "listed apart in the source"}, "[13]": {"molecular_target": "T1, human Survivin wild type", "assay": "ITC", "remark": "listed apart in the source"}, "[14]": {"molecular_target": "T1, human Survivin wild type", "assay": "ITC", "remark": "listed apart in the source"}, "[15]": {"molecular_target": "T2, Xenopus laevis class B Survivin R89H", "assay": "ITC", "remark": "listed apart in the source"}, "[16]": {"molecular_target": "T1, human Survivin wild type", "assay": "ITC", "remark": "listed apart in the source"}, "[17]": {"molecular_target": "human Survivin wild type (human) (UniProt O15392)", "sequence (O15392 whole entry)": "as the sequence (O15392 whole entry H80A) above, with A80H counted along it", "assay": "ITC"}},
  "note": "Read-outs that look alike come from different tables or passages of the source. Square brackets hold non-standard residues; d marks the D form. Ends that are not written are not given here. Peptide text beside a SMILES is read from it. pT = C[C@@H](OP(=O)(O)O)[C@H](N)C(=O)O",
  "data": [
    {"molecule": "histone H3 N-terminal peptide ARTK, unmodified", "values": [
      {"measurement": "Kd", "setting": "[1]", "result": 236, "unit": "µM"},
      {"measurement": "dH", "setting": "[1]", "result": -3.3, "unit": "kcal/mol"},
      {"measurement": "stoichiometry N", "setting": "[1]", "result": 0.99},
      {"measurement": "Kd", "setting": "[2]", "result": 31.3, "unit": "µM"},
      {"measurement": "dH", "setting": "[2]", "result": -4.61, "unit": "kcal/mol"},
      {"measurement": "stoichiometry N", "setting": "[2]", "result": 1.22}
    ]},
    {"molecule": "C[C@H](N)C(=O)N[C@@H](CCCNC(=N)N)C(=O)N[C@H](C(=O)N[C@@H](CCCCN)C(=O)O)[C@@H](C)O", "note": "[H3T3(1-4)] (H-ARTK-OH)", "values": [
      {"measurement": "Kd", "setting": "[3]", "result": "60.6 ± 4", "unit": "µM"},
      {"measurement": "Kd", "setting": "[4]", "result": "31.3 ± 2", "unit": "µM"}
    ]},
    {"molecule": "C[C@H](N)C(=O)N[C@@H](CCCNC(=N)N)C(=O)N[C@H](C(=O)N[C@@H](CCCCN)C(=O)N[C@@H](CCC(N)=O)C(=O)N[C@H](C(=O)N[C@@H](C)C(=O)N[C@@H](CCCNC(=N)N)C(=O)N[C@@H](CCCCN)C(=O)N[C@@H](CO)C(=O)N[C@H](C(=O)NCC(=O)O)[C@@H](C)O)[C@@H](C)O)[C@@H](C)O", "note": "[H3T3(1-12)]", "values": [
      {"measurement": "Kd (dissociation constant)", "setting": "[5]", "result": "n/b"},
      {"measurement": "Kd (dissociation constant)", "setting": "[6]", "result": "n/b"}
    ]},
    {"molecule": "B1", "values": [
      {"measurement": "Kd", "setting": "[7]", "result": "17.1 ± 0.8", "unit": "µM"},
      {"measurement": "dH", "setting": "[7]", "result": "-3.32 ± 0.05", "unit": "kcal/mol"},
      {"measurement": "stoichiometry N", "setting": "[7]", "result": "1.33 ± 0.01"},
      {"measurement": "Kd", "setting": "[8]", "result": "9.67 ± 0.31", "unit": "µM"},
      {"measurement": "dH", "setting": "[8]", "result": "-2.79 ± 0.02", "unit": "kcal/mol"},
      {"measurement": "stoichiometry N", "setting": "[8]", "result": "1.29 ± 0.01"},
      {"measurement": "Kd", "setting": "[9]", "result": "5.21 ± 0.39", "unit": "µM"},
      {"measurement": "dH", "setting": "[9]", "result": "-2.69 ± 0.04", "unit": "kcal/mol"},
      {"measurement": "stoichiometry N", "setting": "[9]", "result": "1.15 ± 0.01"},
      {"measurement": "Kd", "setting": "[10]", "result": "11.8 ± 1", "unit": "µM"},
      {"measurement": "dH", "setting": "[10]", "result": "-2.49 ± 0.06", "unit": "kcal/mol"},
      {"measurement": "stoichiometry N", "setting": "[10]", "result": "1.26 ± 0.01"},
      {"measurement": "binding result", "setting": "[11]", "result": "binds"},
      {"measurement": "Kd", "setting": "[12]", "result": "21.4 ± 3.2", "unit": "µM"},
      {"measurement": "dH", "setting": "[12]", "result": "-4.32 ± 0.23", "unit": "kcal/mol"},
      {"measurement": "stoichiometry N", "setting": "[12]", "result": "1.37 ± 0.04"},
      {"measurement": "Kd", "setting": "[13]", "result": "13.3 ± 0.7", "unit": "µM"},
      {"measurement": "dH", "setting": "[13]", "result": "-3.21 ± 0.05", "unit": "kcal/mol"},
      {"measurement": "stoichiometry N", "setting": "[13]", "result": "1.36 ± 0.01"},
      {"measurement": "Kd", "setting": "[14]", "result": "30.2 ± 1.2", "unit": "µM"},
      {"measurement": "dH", "setting": "[14]", "result": "-3.43 ± 0.05", "unit": "kcal/mol"},
      {"measurement": "stoichiometry N", "setting": "[14]", "result": "1.32 ± 0.01"},
      {"measurement": "Kd", "setting": "[15]", "result": "12.9 ± 1.4", "unit": "µM"},
      {"measurement": "dH", "setting": "[15]", "result": "-2.72 ± 0.06", "unit": "kcal/mol"},
      {"measurement": "stoichiometry N", "setting": "[15]", "result": "1.34 ± 0.02"},
      {"measurement": "Kd", "setting": "[16]", "result": "21 ± 1.8", "unit": "µM"},
      {"measurement": "dH", "setting": "[16]", "result": "-1.89 ± 0.04", "unit": "kcal/mol"},
      {"measurement": "stoichiometry N", "setting": "[16]", "result": "1.56 ± 0.02"}
    ]},
    {"molecule": "B2", "values": [
      {"measurement": "Kd", "setting": "[17]", "result": 61.7, "unit": "µM"},
      {"measurement": "dH", "setting": "[17]", "result": -2.12, "unit": "kcal/mol"},
      {"measurement": "stoichiometry N", "setting": "[17]", "result": 1.05}
    ]},
    {"molecule": "B3", "values": [
      {"measurement": "dH", "setting": "[7]", "result": "-4.72 ± 0.06", "unit": "kcal/mol"},
      {"measurement": "stoichiometry N", "setting": "[7]", "result": "1.2 ± 0.01"},
      {"measurement": "dH", "setting": "[8]", "result": "-4.88 ± 0.03", "unit": "kcal/mol"},
      {"measurement": "stoichiometry N", "setting": "[8]", "result": "1.03 ± 0.002"},
      {"measurement": "dH", "setting": "[9]", "result": "-4.57 ± 0.04", "unit": "kcal/mol"},
      {"measurement": "stoichiometry N", "setting": "[9]", "result": "1.09 ± 0.004"},
      {"measurement": "dH", "setting": "[10]", "result": "-5.64 ± 0.02", "unit": "kcal/mol"},
      {"measurement": "stoichiometry N", "setting": "[10]", "result": "1.13 ± 0.001"},
      {"measurement": "dH", "setting": "[12]", "result": "-6.85 ± 0.02", "unit": "kcal/mol"},
      {"measurement": "stoichiometry N", "setting": "[12]", "result": "1.01 ± 0.002"},
      {"measurement": "dH", "setting": "[13]", "result": "-4.65 ± 0.05", "unit": "kcal/mol"},
      {"measurement": "stoichiometry N", "setting": "[13]", "result": "1.12 ± 0.01"},
      {"measurement": "dH", "setting": "[14]", "result": "-4.13 ± 0.22", "unit": "kcal/mol"},
      {"measurement": "stoichiometry N", "setting": "[14]", "result": "1.23 ± 0.02"},
      {"measurement": "dH", "setting": "[15]", "result": "-0.87 ± 0.015", "unit": "kcal/mol"},
      {"measurement": "stoichiometry N", "setting": "[15]", "result": "1.04 ± 0.01"},
      {"measurement": "dH", "setting": "[16]", "result": "-0.67 ± 0.05", "unit": "kcal/mol"},
      {"measurement": "stoichiometry N", "setting": "[16]", "result": "1.35 ± 0.06"}
    ]},
    {"molecule": "B4", "values": [
      {"measurement": "Kd", "setting": "[17]", "result": 60.6, "unit": "µM"},
      {"measurement": "dH", "setting": "[17]", "result": -3.16, "unit": "kcal/mol"},
      {"measurement": "stoichiometry N", "setting": "[17]", "result": 1.27}
    ]}
  ]
}
